Screening data from PubChem.
Hits are enriched below; roughly 3% of the tested compounds scored in any of these assays.
NR3A LBD binder – NR3A (human) ligand-binding domain modulation | Tm shift relative to glycine control, % at 25 µM | AID 1259313 | NR3A LBD differential scanning fluorimetry, Tm shift; 0% = protein alone, 100% = glycine-bound protein | actives 2.5% (n = 340,000);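 active means melting temperature shift of at least 10% of the positive control shift, at one fixed dose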
aDG glyco act – increases alpha dystroglycan glycosylation. activation, % at 10 µM. actives 0.22% (n = 360,000). Pro5-aDG cells, alpha-DG glycosylation AlphaScreen (IIH6); 0% Pro5, 100% B10-LARGE cell signal;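 active means activation of at least 8% versus controls, or a plate z-score of at least 8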;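 further: Pro5 are CHO cells carrying HIG-tagged alpha-DG that lacks glycosylation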
Lipid droplet – modulators of hepatic lipid droplet formation. actives 0.4% (n = 240,000). inhibition, % at 6.5 µM. AID 1656. AML12 mouse hepatocytes, oleate lipid droplets, BODIPY imaging;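 active means lipid droplet intensity inhibited by at least 50%, with more than 500 cells counted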
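Assay system: AML12 hepatocytes (mouse) / Also added: 100 µM oleic acid challenge / Times: overnight treatment with compound plus oleate / Detection: high-content imaging of BODIPY-stained droplets and DAPI nuclei / Evaluation: % inhibition of lipid droplet signal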
NPR2 activator – GC-B (human) receptor activation; HEK293-GC-B cells, CNP EC30, cGMP TR-FRET; 0% at EC30 CNP, 100% saturating CNP; actives 0.11% (n = 370,000); AID 1920062; activation, % at 10 µM; P20594;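 active means activation at 10 µM reaching about 35% in either raw or pattern-adjusted values, limit read from the data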
NPR1 activator – GC-A (human) enzyme activation; HEK293 GC-A cells, cGMP TR-FRET, EC30 ANP; 0% at EC30 ANP, 100% saturating ANP; activation, % at 10 µM; actives 0.14% (n = 370,000); AID 1671463; in the data active means activation above about 40%
GASC-1 inh – human JMJD2C demethylase inhibition; actives 0.069% (n = 330,000); inhibition, % at 2.35 µM; GST-JMJD2C(1-420) H3K9me3 demethylation, DELFIA europium;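 active means more than half of a compound's replicate wells show inhibition beyond 50%, single wells judged on their own value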;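 further: signal counts dimethyl H3K9 product captured on neutravidin plate; 0% = median of DMSO wells and 100% = 0.3 times that DMSO median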
Target sequence (Q9H3R0 1-420 limits assumed): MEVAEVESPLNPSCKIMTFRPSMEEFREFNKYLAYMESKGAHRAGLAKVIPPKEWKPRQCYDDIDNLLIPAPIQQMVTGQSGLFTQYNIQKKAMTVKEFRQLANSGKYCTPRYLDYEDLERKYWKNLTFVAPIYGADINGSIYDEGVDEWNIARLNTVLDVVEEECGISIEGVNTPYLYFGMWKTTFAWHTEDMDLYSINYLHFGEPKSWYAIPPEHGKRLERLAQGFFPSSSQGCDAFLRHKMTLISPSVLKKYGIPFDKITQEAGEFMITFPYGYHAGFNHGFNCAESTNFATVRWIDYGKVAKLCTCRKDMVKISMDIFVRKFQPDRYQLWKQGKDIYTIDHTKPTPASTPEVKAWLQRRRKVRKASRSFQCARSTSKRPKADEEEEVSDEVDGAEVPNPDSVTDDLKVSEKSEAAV
* hit, by the source's call; . = no result given.

SMILES | NR3A LBD binder | aDG glyco act | Lipid droplet | NPR2 activator | NPR1 activator | GASC-1 inh
C#CCOCCOCCOCCNc1nc(N2CCN(C(=O)[C@H]([C@@H](C)O)n3cc(CCCCN)nn3)CC2)nc(N2CCN(C(=O)[C@H](C)n3cc(CCC(=O)O)nn3)CC2)n1 | 2 | 0 | . | 6 | 5 | .
Cc1ccc(Nc2nc(-c3cccnc3)nc3ccccc23)cc1 | -2 | 2 | 19 | -22 | -17 | -5
Cc1ccc(-n2ccc(=O)c(C(=O)Nc3ccc(S(=O)(=O)N4CCOCC4)cc3)n2)cc1 | 12* | 0 | -3 | 3 | 4 | 4
CN(C)c1oc(-c2ccc(OCc3ccc(Cl)cc3)cc2)nc1C#N | 29* | 0 | 4 | 3 | -2 | -11
S=C(Nc1ccccc1)Nc1cccc(Br)c1 | 16* | 0 | -13 | -4 | 2 | 3
Cc1noc(/C=C/N(C)C)c1S(=O)(=O)N1CCCC(C(=O)N2CCCCC2)C1 (stereo not drawn) | 14* | 0 | -4 | -11 | 1 | 35
CCOC(=O)c1c(NC(=O)c2cc3n(n2)C(C(F)(F)F)CC(c2ccccc2)N3)sc(C)c1C (stereo not drawn) | 18* | 0 | 8 | 2 | 0 | -2
COc1ccc(-c2cc(NC=O)c3ncc(-c4ccc(C(C)=O)cc4)n3c2)cc1OC | . | 0 | . | 26 | 15 | .
CCCCCCCCSC1=CC(=O)C(OC)=C(OC)C1=O | . | 0 | . | 8 | 45* | .
C/C(=N\NC(=O)c1nnn(-c2nonc2N)c1CSc1ccc(Cl)cc1)c1cccnc1 | -14 | 0 | 22 | 0 | -4 | 1
O=C1CC(Sc2ncccn2)C(=O)N1c1ccccc1 (stereo not drawn) | 1 | 0 | 20 | -1 | 0 | -16
CCCSc1nnc(NC(=O)c2sc3nc(-c4cccs4)ccc3c2N)s1 | 6 | 0 | 3 | 7 | 7 | -9
O=[N+]([O-])c1ccc(C(O)CNC(=S)Nc2ccccc2)cc1 (stereo not drawn) | 12* | 0 | 4 | -3 | 0 | -6
O=C(Nc1cccc([N+](=O)[O-])c1)Nc1cccs1 | 19* | 2 | 0 | 3 | 1 | 9
Cc1ccc(NC(=O)C(OC(=O)c2ccccc2Cl)c2ccccc2)cc1Cl (stereo not drawn) | 19* | 0 | 3 | 1 | -5 | 1
Cc1ccc(NC(=O)CSc2ccccc2NC(=O)c2ccccc2Cl)cc1Cl | 11* | 0 | -17 | -1 | -7 | -2
CCCc1nc2c(=O)n(C)c(=O)[nH]c2n1CCC | 14* | 0 | 9 | 0 | 1 | -13
N=C1S/C(=C\c2ccccc2F)C(=O)N1c1ccc(F)cc1 | 11* | 0 | 2 | -2 | 6 | -2
CC(=O)Nc1cc(C(=O)OCC(=O)c2ccc(Cl)cc2Cl)ccc1C | 3 | 0 | . | 4 | 61* | 0
O=C(c1cc(Cl)cc(Cl)c1)N1CC[C@H]2[C@H](CCCN2Cc2ccc(F)cc2)C1 | . | . | . | 2 | 2 | .
O=C(Cc1ccc(Cl)cc1Cl)Nc1cccc(S(=O)(=O)Nc2ccccc2F)c1 | 26* | 0 | 2 | 8 | 12 | -2
CCN1C(=O)C(CC(=O)Nc2ccc(OC)cc2)N(Cc2ccc3c(c2)OCO3)C1=S (stereo not drawn) | 22* | 0 | -28 | 3 | 1 | -10
COc1ccc(-c2nc(N=Nc3ccc(O)cc3)n[nH]2)cc1 | 13* | -1 | -18 | -3 | 0 | -129
Cc1ccc(N(CC(=O)N/N=C/c2ccc(OC3CSC3)cc2)S(=O)(=O)c2ccccc2)cc1 | 0 | 0 | -5 | 4 | 3 | 5
COCCCNC(=O)C[C@H]1C[C@@]2(C(=O)OC)C(=C[C@H](C(C)C)O[C@@H]2C2CC2)N(Cc2ccc(Cl)cc2Cl)C1=O | . | . | . | -17 | -20 | .
SMILES | NR3A LBD binder | aDG glyco act | Lipid droplet | NPR2 activator | NPR1 activator | GASC-1 inh
O=C(NC(=S)NC1CCCCC1)c1ccccc1[N+](=O)[O-] | 18* | 0 | 6 | -2 | 3 | -2
CCOc1ccc(/C=C(\C(=O)O)c2ccc(S(=O)(=O)N3CCOCC3)s2)cc1OC | 12* | 0 | -16 | 3 | -3 | 3
COc1cc2c(cc1NC(=O)CSc1nnc(-c3cccc(Cl)c3)n1-c1ccccc1)oc1ccccc12 | . | . | . | -2 | 1 | .
CCCCNC(=O)C[C@H]1C(=O)N(CCCOC)C2=CCCCC[C@]21C(=O)OC | . | . | . | 1 | 0 | .
COc1ccc(/C=N/NS(=O)(=O)c2ccccc2)cc1OC(=O)c1ccc(C)cc1 | 19* | 0 | . | -3 | -1 | 11
Cc1n[nH]c(C)c1S(=O)(=O)N1CCOCC1 | 14* | 0 | . | -1 | 2 | 5
O=C(NNC(=O)c1cc(-c2ccc(Cl)cc2Cl)nc2ccccc12)Nc1ccccc1 | 30* | 0 | . | 7 | -8 | 7
COc1ccc(NC(=O)Nc2ccc(OCc3ccccc3)cc2)cn1 | 29* | 0 | 4 | 0 | 4 | -6
COc1ccccc1OCCCCOc1ccccc1F | 3 | 0 | . | 0 | 3 | .
CCCCCCc1ccc(-c2ncc(N)cn2)cc1 | 11* | 0 | 20 | -5 | -9 | -9
COc1ccc(S[C@]2(C(=O)NCCc3ccccc3)CC(=O)N[C@@H]2c2ccc(OC)cc2)cc1 | . | . | . | 1 | 2 | .
CCCCOCCCNC(=O)C[C@@H]1C[C@@]2(C(=O)OCC)CCC=C2N(Cc2ccc(Cl)cc2Cl)C1=O | . | 0 | . | -7 | -5 | .
Cc1nnc(N/N=C/c2ccc(-c3ccccc3F)o2)n1N | 3 | 0 | -2 | -7 | 0 | 7
O=C(CSc1nc2ccccc2nc1N1CCCCC1)NCc1ccc(Cl)cc1Cl | . | . | . | -8 | 1 | .
Cc1cc2c(cc1C)CSC(c1ccc(O)cc1)SC2 | 8 | 0 | . | 4 | 0 | 1
CC(CCN1CCC(C(O)(c2ccccc2)c2ccccc2)CC1)Oc1ccc(OC(F)(F)F)cc1 (stereo not drawn) | . | . | . | -7 | -14 | .
Cc1ccc(-n2nc3ccc(NC(=O)C(C)C)cc3n2)cc1 | -5 | 0 | 20 | -7 | -3 | 25
COc1ccc(C)cc1S(=O)(=O)N(CC(=O)Nc1cccc([N+](=O)[O-])c1)c1ccc(C)c(C)c1 | 33* | 0 | -33 | -5 | -2 | 0
C/C(=N\NC(=O)c1ccc(F)cc1)c1ccccn1 | 12* | 0 | -280 | 0 | 17 | 14
CCCc1cc(=O)n2[nH]c(C)c(-c3ccccc3)c2n1 | 1 | 0 | . | 4 | 5 | 12
CCCCCCCCN1C(=O)[C@@H](CC(=O)NCCCCc2ccccc2)C[C@@]2(C(=O)OC)C1=C[C@H](C1CCCC1)O[C@@H]2C | . | . | . | 3 | -3 | .
